Data set [1] deals with T1, Melanocortin receptor 4 (Mus musculus, UniProt P56450). As to the kind of experiment: Agonist activity against mouse MC4R expressed in HEK293 cells assessed as increase in cAMP level incubated for 2 hrs by AlphaScreen assay. Type of data set: functional, cell-based. For orientation: Changes in cAMP serve as a functional read-out for many G protein-coupled receptors.
Data set [2] addresses T2, Melanocortin receptor 5 (Mus musculus, UniProt P41149). As to the kind of experiment: Agonist activity against mouse MC5R expressed in HEK293 cells assessed as increase in cAMP level incubated for 2 hrs by AlphaScreen assay. Type of data set: functional, cell-based.
Data set [3] deals with T1, Melanocortin receptor 4. As to the kind of experiment: Binding affinity to mouse MC4R expressed in HEK293 cells assessed as inhibition constant by schild plot analysis. Type of data set: cell-based.
Data set [4] deals with T3, Melanocyte-stimulating hormone receptor (Mus musculus, UniProt Q01727). Briefly: Binding affinity to mouse MC1R expressed in HEK293 cells coexpressing CRE/beta-galactosidase assessed as inhibition constant. It counts as cell-based.
For data set [5], the target named is T3, Melanocyte-stimulating hormone receptor. Briefly: Agonist activity against mouse MC1R expressed in HEK293 cells assessed as increase in cAMP level incubated for 2 hrs by AlphaScreen assay. It counts as functional, cell-based.
Data set [6] addresses T4, Melanocortin receptor 3 (Mus musculus, UniProt P33033). Briefly: Agonist activity against mouse MC3R expressed in HEK293 cells assessed as increase in cAMP level incubated for 2 hrs by AlphaScreen assay. It counts as functional, cell-based.
Data set [7] has as its target T3, Melanocyte-stimulating hormone receptor. As to the kind of experiment: Binding affinity to mouse MC1R expressed in HEK293 cells assessed as inhibition constant by schild plot analysis. It counts as cell-based.
For data set [8] the target is unchanged. As to the kind of experiment: Partial agonist activity against mouse MC1R expressed in HEK293 cells assessed as increase in cAMP level incubated for 2 hrs by AlphaScreen assay. It counts as functional, cell-based.
Data set [9] has as its target T4, Melanocortin receptor 3. Briefly: Binding affinity to mouse MC3R expressed in HEK293 cells assessed as inhibition constant by schild plot analysis. Type of data set: cell-based.
Data set [10] deals with T2, Melanocortin receptor 5. Briefly: Binding affinity to mouse MC5R expressed in HEK293 cells assessed as inhibition constant by schild plot analysis. Type of data set: cell-based.
Data set [11] deals with T2, Melanocortin receptor 5. Briefly: Binding affinity to mouse MC5R expressed in HEK293 cells coexpressing CRE/beta-galactosidase assessed as inhibition constant. Type of data set: cell-based.
The target of data set [12] is Melanocyte-stimulating hormone receptor (Homo sapiens, UniProt Q01726). As to the kind of experiment: Binding affinity to human MC1R.
Data set [13] relates to Mus musculus. As to the kind of experiment: In vivo antagonist activity MC4R in wild type C57BL/6J mouse assessed as increase in food intake at 10 nmol per mouse, IT administered directly into the spinal canal and measured for 4 to 6 hrs. It counts as functional, organism-based. Particulars: time 4-6 hrs. The procedure, abridged:
(§1)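 Wild-type male and female mice (mixed 129/Sv×C57BL/6J, in-house colony) on a reversed 12-h light/dark cycle with chow ad libitum. Crossover design with 6–7 days between treatments. […] Cumulative food intake weighed at 0–72 h. n ≥ 8 per group; two-way ANOVA against vehicle.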

Data set [14] relates to Mus musculus. Briefly: In vivo antagonist activity MC4R in wild type C57BL/6J mouse assessed as increase in food intake at 15 nmol per mouse, IT administered directly into the spinal canal and measured for 2 to 6 hrs. Type of data set: functional, organism-based. Particulars: time 2-6 hrs. The procedure, abridged:
as §1

Data set [15] relates to Mus musculus. As to the kind of experiment: In vivo antagonist activity MC4R in wild type C57BL/6J mouse assessed as increase in food intake at 10 to 15 nmol per mouse, IT administered directly into the spinal canal and measured for 24 hrs. Particulars: dose 10-15 nmol. It counts as functional, organism-based. A digest of the protocol:
as §1

The nature of data set [16]: Toxicity in C57BL/6J mouse assessed as reduction in body weight at 10 to 15 nmol per mouse, IT measured for 24 to 48 hrs. Particulars: in vivo, other, dose lower 10 nmol, time lower 24 hrs, dose upper 15 nmol, time upper 48 hrs. A digest of the protocol:
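Wild-type male and female mice (129/Sv×C57BL/6J) in a crossover design, given 10 or 15 nmol intrathecally in 5 μL DMSO/water vehicle. Body weight recorded at 0, 24 and 48 h and compared with vehicle-treated controls.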

Calls of active or inactive are those of the source. The calls are words filed in the database; no cut-off is given here. Bridge positions count the residues as written; N and C are the ends. Square brackets hold non-standard residues; d marks the D form. Peptide text beside a SMILES is read from it. dPhe(4-I) = N[C@H](Cc1ccc(I)cc1)C(=O)O; 2Nal = N[C@@H](Cc1ccc2ccccc2c1)C(=O)O; hArg = N=C(N)NCCCC[C@H](N)C(=O)O; Cit = NC(=O)NCCC[C@H](N)C(=O)O; Orn = NCCC[C@H](N)C(=O)O; Dab = NCC[C@H](N)C(=O)O; Dap = NC[C@H](N)C(=O)O

T1 sequence (P56450 whole entry): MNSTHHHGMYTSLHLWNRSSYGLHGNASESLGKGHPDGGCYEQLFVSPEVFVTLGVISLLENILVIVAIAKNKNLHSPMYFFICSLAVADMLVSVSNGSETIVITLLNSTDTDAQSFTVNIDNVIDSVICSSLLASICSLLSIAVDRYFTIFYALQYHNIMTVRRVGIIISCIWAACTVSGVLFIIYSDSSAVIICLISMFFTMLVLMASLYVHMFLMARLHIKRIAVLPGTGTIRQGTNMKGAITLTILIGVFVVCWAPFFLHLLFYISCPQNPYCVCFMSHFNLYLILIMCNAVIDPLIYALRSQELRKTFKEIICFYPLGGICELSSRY
T2 sequence (P41149 whole entry): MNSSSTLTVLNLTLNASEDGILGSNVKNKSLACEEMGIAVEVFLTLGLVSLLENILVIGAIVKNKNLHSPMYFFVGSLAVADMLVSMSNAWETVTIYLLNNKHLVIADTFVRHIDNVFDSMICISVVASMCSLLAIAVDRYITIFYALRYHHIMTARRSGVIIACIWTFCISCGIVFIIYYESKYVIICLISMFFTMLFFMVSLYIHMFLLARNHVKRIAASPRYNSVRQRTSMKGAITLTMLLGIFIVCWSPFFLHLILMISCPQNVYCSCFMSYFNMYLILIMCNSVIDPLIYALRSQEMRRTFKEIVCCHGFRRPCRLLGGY
T4 sequence (P33033 whole entry): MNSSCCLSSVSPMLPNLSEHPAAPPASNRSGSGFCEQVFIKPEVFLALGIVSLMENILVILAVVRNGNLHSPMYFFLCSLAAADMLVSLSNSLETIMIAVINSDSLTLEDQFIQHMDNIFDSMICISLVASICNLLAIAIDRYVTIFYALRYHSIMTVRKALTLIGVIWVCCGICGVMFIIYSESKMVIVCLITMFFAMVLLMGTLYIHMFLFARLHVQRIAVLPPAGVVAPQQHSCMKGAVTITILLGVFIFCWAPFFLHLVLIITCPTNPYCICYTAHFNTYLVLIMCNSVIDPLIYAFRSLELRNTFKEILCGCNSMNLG
T3 sequence (Q01727 whole entry): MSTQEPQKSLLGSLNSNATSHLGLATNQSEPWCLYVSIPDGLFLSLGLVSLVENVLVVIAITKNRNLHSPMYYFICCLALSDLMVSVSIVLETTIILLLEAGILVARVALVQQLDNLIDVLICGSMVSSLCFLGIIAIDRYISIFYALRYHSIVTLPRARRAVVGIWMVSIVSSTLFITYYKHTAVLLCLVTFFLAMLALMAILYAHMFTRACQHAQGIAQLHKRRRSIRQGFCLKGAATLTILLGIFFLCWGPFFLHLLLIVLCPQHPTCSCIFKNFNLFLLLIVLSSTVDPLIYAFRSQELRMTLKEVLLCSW
Sequence of Melanocyte-stimulating hormone receptor (Homo sapiens, UniProt Q01726) (Q01726 whole entry): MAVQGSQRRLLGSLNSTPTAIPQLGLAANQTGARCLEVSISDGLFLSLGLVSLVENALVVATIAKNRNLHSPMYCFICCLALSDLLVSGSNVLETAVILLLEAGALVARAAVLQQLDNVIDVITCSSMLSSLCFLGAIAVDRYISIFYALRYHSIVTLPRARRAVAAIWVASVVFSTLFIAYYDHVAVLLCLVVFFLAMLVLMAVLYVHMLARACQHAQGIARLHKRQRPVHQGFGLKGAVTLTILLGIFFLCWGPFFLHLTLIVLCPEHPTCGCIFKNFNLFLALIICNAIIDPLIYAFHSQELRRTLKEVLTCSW

As for `CC(=O)N[C@H](Cc1ccc(I)cc1)C(=O)N[C@@H](Cc1c[nH]cn1)C(=O)N[C@@H](Cc1ccc2ccccc2c1)C(=O)N[C@@H](CCCNC(=N)N)C(N)=O` (Ac-[dPhe(4-I)]H[2Nal]R-NH2), the EC50 on Melanocortin receptor 4 [1] and on Melanocortin receptor 5 [2] was over 100 µM in each case. Further, at Melanocortin receptor 4 [3], the Ki (commonly a dissociation constant, usually derived from enzyme kinetics or from competition with a known ligand) was found to be 0.1 µM.
Take `C[C@@H]1NC(=O)[C@H](CC(N)=O)NC(=O)[C@H](Cc2ccccc2)NC(=O)[C@H](Cc2ccccc2)NC(=O)[C@H](CCCN=C(N)N)NC(=O)[C@@H](NC(=O)[C@@H](N)Cc2ccc(O)cc2)CCC(=O)NC[C@@H](C(=O)N[C@@H](Cc2ccc(O)cc2)C(N)=O)NC(=O)[C@H](Cc2ccccc2)NC1=O` (H-YERFFNAF[Dap]Y-NH2; lactam 2-9): the Ki in data set [4] turned out to be 1.2 µM.
Take `CC(=O)N[C@H](Cc1ccc(I)cc1)C(=O)N[C@@H](CN)C(=O)N[C@@H](Cc1ccc2ccccc2c1)C(=O)N[C@@H](CCCNC(=N)N)C(N)=O` (Ac-[dPhe(4-I)][Dap][2Nal]R-NH2): the EC50 (in data set [5]; on Melanocortin receptor 3 [6]; at Melanocortin receptor 4 [1]; at Melanocortin receptor 5 [2]) was over 100 µM throughout. Moreover, the Ki in [7] is 0.1 µM.
Turning to `CC(=O)N[C@H](Cc1ccc(I)cc1)C(=O)N[C@@H](CCC(=O)O)C(=O)N[C@@H](Cc1ccc2ccccc2c1)C(=O)N[C@@H](CCCNC(=N)N)C(N)=O` (Ac-[dPhe(4-I)]E[2Nal]R-NH2), the EC50 (in data set [5]; on Melanocortin receptor 3 [6]; on Melanocortin receptor 4 [1]; at Melanocortin receptor 5 [2]) was over 100 µM each time.
In the case of `CC(=O)N[C@H](Cc1ccc(I)cc1)C(=O)N[C@@H](CCCNC(=N)N)C(=O)N[C@@H](Cc1ccc2ccccc2c1)C(=O)N[C@@H](Cc1c[nH]cn1)C(N)=O` (Ac-[dPhe(4-I)]R[2Nal]H-NH2), the EC50 (usually the concentration that produces a half-maximal response) in data set [8] is 0.4 µM; on Melanocortin receptor 4 [1] it was over 100 µM; at Melanocortin receptor 5 [2], over 100 µM. Also, the Ki at Melanocortin receptor 3 [9] came to 0.1 µM.
As to `CC(=O)N[C@H](Cc1ccc(I)cc1)C(=O)N[C@@H](CCCNC(=N)N)C(=O)N[C@@H](Cc1ccc2ccccc2c1)C(=O)N[C@@H](CCCCNC(=N)N)C(N)=O` (Ac-[dPhe(4-I)]R[2Nal][hArg]-NH2), the EC50 on Melanocortin receptor 3 [6], on Melanocortin receptor 4 [1] and at Melanocortin receptor 5 [2] was over 100 µM throughout. In addition, the Ki on Melanocortin receptor 5 [10] is 1 µM.
As for `CC(=O)N[C@H](Cc1ccc(I)cc1)C(=O)N[C@@H](CCCNC(=N)N)C(=O)N[C@@H](Cc1ccc2ccccc2c1)C(=O)N[C@@H](CCN)C(N)=O` (Ac-[dPhe(4-I)]R[2Nal][Dab]-NH2), the EC50 in data set [8] was 1.1 µM; on Melanocortin receptor 3 [6], over 100 µM; at Melanocortin receptor 4 [1], over 100 µM; on Melanocortin receptor 5 [2], over 100 µM.
With `CC(=O)N[C@H](Cc1ccc(I)cc1)C(=O)N[C@@H](CCCNC(=N)N)C(=O)N[C@@H](Cc1ccc2ccccc2c1)C(=O)N[C@@H](CN)C(N)=O` (Ac-[dPhe(4-I)]R[2Nal][Dap]-NH2), the EC50 on Melanocortin receptor 3 [6], at Melanocortin receptor 4 [1] and on Melanocortin receptor 5 [2] was over 100 µM each time.
Consider `CCCC[C@H](NC(C)=O)C(=O)N[C@H]1CC(=O)NCCCC[C@@H](C(N)=O)NC(=O)[C@@H](Cc2ccc3ccccc3c2)NC(=O)[C@H](CCCNC(=N)N)NC(=O)[C@@H](Cc2ccc3ccccc3c2)NC(=O)[C@H](Cc2cn(C)cn2)NC1=O`, for which the Ki at Melanocortin receptor 5 [11] amounted to 0.063 µM.
In the case of `CC(C)[C@H](NC(=O)[C@@H]1CCC(=O)NCC(=O)N[C@@H](C2CCCC2)C(=O)N[C@H](Cc2ccc3ccccc3c2)C(=O)N[C@@H](CCCNC(=N)N)C(=O)N[C@@H](Cc2c[nH]c3ccccc23)C(=O)N1)C(=O)N[C@H](C(=O)NCC(N)=O)C(C)C`, the Ki in [12] was determined as 0.053 µM.
Consider `CC(=O)N[C@H](Cc1ccc(I)cc1)C(=O)N[C@@H](CCCNC(=N)N)C(=O)N[C@@H](Cc1ccc2ccccc2c1)C(=O)N[C@@H](CCCN)C(N)=O` (Ac-[dPhe(4-I)]R[2Nal][Orn]-NH2), for which the outcome in the data set with Mus musculus [13] and in the data set with Mus musculus [14] was Active. For the same compound, in the data set on Mus musculus [15], the outcome was inactive. Further, the Activity result in data set [16] is on record as “Non-Toxic”.
Turning to `CC(=O)N[C@H](Cc1ccc(I)cc1)C(=O)N[C@@H](CCCCN)C(=O)N[C@@H](Cc1ccc2ccccc2c1)C(=O)N[C@@H](CCCNC(=N)N)C(N)=O` (Ac-[dPhe(4-I)]K[2Nal]R-NH2), the EC50 at Melanocortin receptor 4 [1] was over 100 µM.
As for `CC(=O)N[C@H](Cc1ccc(I)cc1)C(=O)N[C@@H](CCCN)C(=O)N[C@@H](Cc1ccc2ccccc2c1)C(=O)N[C@@H](CCCNC(=N)N)C(N)=O` (Ac-[dPhe(4-I)][Orn][2Nal]R-NH2), the EC50 at Melanocortin receptor 3 [6], on Melanocortin receptor 4 [1] and at Melanocortin receptor 5 [2] was over 100 µM throughout. In addition, the Ki on Melanocortin receptor 4 [3] was 0.1 µM.
Regarding `CC(=O)N[C@H](Cc1ccc(I)cc1)C(=O)N[C@H](CCCCN)C(=O)N[C@@H](Cc1ccc2ccccc2c1)C(=O)N[C@@H](CCCNC(=N)N)C(N)=O` (Ac-[dPhe(4-I)][dK][2Nal]R-NH2), the EC50 (in data set [5]; at Melanocortin receptor 4 [1]) was over 100 µM in each case.
For `CC(=O)N[C@H](Cc1ccc(I)cc1)C(=O)N[C@@H](CCCNC(N)=O)C(=O)N[C@@H](Cc1ccc2ccccc2c1)C(=O)N[C@@H](CCCNC(=N)N)C(N)=O` (Ac-[dPhe(4-I)][Cit][2Nal]R-NH2), the EC50 on Melanocortin receptor 4 [1] and at Melanocortin receptor 5 [2] was over 100 µM each time.
Take `CC(=O)N[C@H](Cc1ccc(I)cc1)C(=O)N[C@@H](CCCNC(=N)N)C(=O)N[C@@H](Cc1ccc2ccccc2c1)C(=O)N[C@@H](CCCNC(N)=O)C(N)=O` (Ac-[dPhe(4-I)]R[2Nal][Cit]-NH2): the EC50 (in data set [5]; on Melanocortin receptor 3 [6]; at Melanocortin receptor 4 [1]; on Melanocortin receptor 5 [2]) was over 100 µM in each case.

For the origin of these results see ChEMBL document CHEMBL5352507, “Discovery of a Pan-Melanocortin Receptor Antagonist [Ac-DPhe(pI)-Arg-Nal(2')-Orn-NH2] at the MC1R, MC3R, MC4R, and MC5R that Mediates an Increased Feeding Response in Mice and a 40-Fold Selective MC1R Antagonist [Ac-DPhe(pI)-DArg-Nal(2')-Arg-NH2]” (J Med Chem, 2023).
